# Shown are actives, neighbours in structure and some others; about 3% of the full set was active somewhere.
# UBC13 inh = blocks human UBC13 polyubiquitin chain formation. inhibition, % at 20 µM. P61088. TR-FRET. 330,000 tested, 0.47% active; in the data active = inhibition above about 45%, passing the limit was not always enough
# Target sequence (P61088 whole entry, looked up): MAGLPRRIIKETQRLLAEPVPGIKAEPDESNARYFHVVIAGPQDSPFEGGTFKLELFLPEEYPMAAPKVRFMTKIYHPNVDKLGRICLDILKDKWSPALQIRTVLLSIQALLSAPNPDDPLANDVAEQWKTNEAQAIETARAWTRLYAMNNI
# SENP7 block = SENP7 protease inhibition; Q9BQF6; recombinant SENP7, Z-RLRGG-aminoluciferin luminescence, 40 min; inhibition, % at 5 µM; 330,000 tested, 1.5% active; AID 434973;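 active = inhibition above about 50% at the single test dose, limit read from the data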
# SENP8 block-1 = inhibitors of human SENP8 protease; recombinant SENP8, Nedd8 substrate fluorescence; Q96LD8; inhibition, % at 20 µM; 360,000 tested, 0.64% active; AID 602440; in the data active = inhibition mostly above about 40%, no sharp cut-off; inactive = mostly below about 27%
# Target sequence (Q96LD8 whole entry, looked up): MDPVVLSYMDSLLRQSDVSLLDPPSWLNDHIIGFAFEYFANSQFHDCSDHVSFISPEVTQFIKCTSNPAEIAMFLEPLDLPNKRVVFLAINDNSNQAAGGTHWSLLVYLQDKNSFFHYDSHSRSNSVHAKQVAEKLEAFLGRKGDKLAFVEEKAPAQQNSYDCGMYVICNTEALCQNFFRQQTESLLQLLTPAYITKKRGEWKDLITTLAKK
# SENP8 block-2 = blocks the human protease SENP8; Q96LD8; purified SENP8, Z-RLRGG-aminoluciferin cleavage, luminescence; inhibition, % at 10 µM; 330,000 tested, 1.2% active; AID 2540; in the data active = inhibition above about 50%
# SENP6 block = blocks the human protease SENP6; inhibition, % at 10 µM; 330,000 tested, 1.8% active; Recombinant SENP6 catalytic domain, aminoluciferin luminescence; AID 2599;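 active = inhibition above about 50% at the single tested dose, limit read from the data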
# Apaf-1 inh = inhibitors of human Apaf-1 apoptosome; O14727; reconstituted apoptosome caspase-3 activity, DEVD-Rh110 fluorescence; inhibition, % at 20 µM; 330,000 tested, 0.71% active; active = inhibition of at least 40% at 20 µM
#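 System: Apoptosome proteins | Medium: Hepes pH 7.5 with detergent and BSA | Also added: Cytochrome c trigger plus (Z-DEVD)2-Rh110 caspase-3 substrate | Incubation: 30 min compound preincubation, 50 min activation, room temperature | Detection: Rhodamine 110 fluorescence at Ex 480/Em 540 nm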
# SENP8 confirm = confirmation of human SENP8 protease inhibitors. shares compounds with SENP7 block. Recombinant SENP8, Z-RLRGG-aminoluciferin luminescence, 60 min. inhibition, % at 12.5 µM. 6,200 tested, 40% active;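 active = mean inhibition across replicates above about 50%, limit read from the data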
# SENP6 conf = confirmation of human SENP6 protease inhibitors. shares compounds with SENP7 block. recombinant SENP6, Z-RLRGG-aminoluciferin luminescence. inhibition, % at 12.5 µM. 6,200 tested, 58% active
# SENP7 confirm = confirmation of human SENP7 protease inhibitors; shares compounds with SENP7 block; recombinant SENP7, Z-RLRGG-aminoluciferin luminescence, 40 min; inhibition, % at 12.5 µM; 6,200 tested, 69% active
# Casp3 select = inhibits human caspase-3 in SENP selectivity test | purified caspase-3, Z-DEVD-aminoluciferin luminescence, 60 min | 6,200 tested, 60% active | shares compounds with SENP7 block | inhibition, % at 12.5 µM;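 active = mean inhibition above about 50%, limit read from the data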
# Target sequence (P42574 28-227 limits assumed): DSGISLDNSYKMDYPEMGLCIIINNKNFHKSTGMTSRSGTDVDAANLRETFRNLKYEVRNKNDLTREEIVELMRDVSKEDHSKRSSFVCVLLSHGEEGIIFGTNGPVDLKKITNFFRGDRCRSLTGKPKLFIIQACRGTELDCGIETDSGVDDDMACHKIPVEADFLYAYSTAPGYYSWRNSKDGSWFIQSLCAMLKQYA
# Luc interf = counter-screen for SENP inhibitors: luminescence interference | shares compounds with SENP7 block | Pre-incubated SENP8/Z-RLRGG-aminoluciferin, luciferase luminescence interference | inhibition, % at 12.5 µM | 6,200 tested, 39% active | AID 488919;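 active = mean inhibition above about 50% when retested at one dose, limit read from the data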
# A number is an active result; n = inactive; x = no result given; ! = not active in a repeat.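 Rule for the calls, unless noted: active = mean inhibition above about 50% in the one-dose retest (limit read from the data); inactive = the rest.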
SMILES,UBC13 inh,SENP7 block,SENP8 block-1,SENP8 block-2,SENP6 block,Apaf-1 inh,SENP8 confirm,SENP6 conf,SENP7 confirm,Casp3 select,Luc interf
CCOc1ccc(NC(=O)c2[nH]c(C)c(C(C)=O)c2C)cc1,n,58.7,n,n,50.3,n,56.7,50.3,81.0,74.8,62.1
Cc1cccc(C#Cc2ccccc2)n1,n,90,n,84,91,n,n,73,96,82,n
O=S(=O)(O)c1nc2ccccc2n1Cc1cccc2ccccc12,n,n,x,n,n,n,x,x,x,x,x
COc1ccc(-c2cc(C)no2)cc1S(=O)(=O)N1CCOc2ccc(C)cc21,n,n,n,n,n,n,x,x,x,x,x
c1ccc2sc(NN=C3CCCCCC3)nc2c1,n,83,n,81,91,n,89,94,101,87,54
O=C(O)c1ccc(-c2nnc(-c3ccccc3)o2)cc1,n,98,n,95,99,n,n,97,101,96,81
Nc1ccc(N=Nc2ccccc2O)c(N)c1,n,79.3,n,69.9,82.9,n,76.8,80.7,94.7,57.0,82.2
COc1ccc(-c2ncn(CCC#N)c2[N+](=O)[O-])cc1,n,n,n,n,n,n,x,x,x,x,x
Cc1cc(C)n(-c2ccc(C(=O)Oc3ccc4c(c3)OCO4)cc2)n1,n,67,n,n,n,n,62,70,91,67,57
COc1c(OC(C)=O)ccc(/C=C/c2ccc3ccccc3n2)c1[N+](=O)[O-],n,91,n,89,94,n,86,97,99,84,n
O=C(Nc1nc2ccccc2[nH]1)c1ccccc1F,n,99,n,97,96,n,n,99,102,98,97
Cc1ccsc1C(=O)Nc1ccc(OCc2ccccc2)cc1,n,98,n,88,91,n,n,84,101,95,n
Nc1nc2c(-c3ccc(Br)cc3)nnn2c2ccccc12,n,70,n,n,n,n,n,n,n,n,n
Nc1c(C(=O)CSc2nccn2-c2ccc(Cl)cc2)c(=O)[nH]c(=O)n1C1CC1,n,n,n,n,n,n,x,x,x,x,x
O=C(Nc1ccc(NC(=O)c2cccs2)cc1)c1ccc2c(c1)OCCO2,n,n,n,n,n,n,x,x,x,x,x
COC(=O)c1oc2ccc(Cl)cc2c1N,n,n,n,n,53.3,n,n,n,69.1,58.3,n
CN(C)S(=O)(=O)c1cccc(NC(=O)NCCCl)c1,n,n,n,n,n,n,x,x,x,x,x
O=C(NNC(=O)C1CCN(S(=O)(=O)c2ccc(Cl)cc2)CC1)c1ccc(Cl)cc1,n,n,n,n,n,n,x,x,x,x,x
Cc1cccc(Cn2nc(C)cc2NC(=O)CCCn2ccc([N+](=O)[O-])n2)c1,n,n,n,n,n,n,x,x,x,x,x
O=C(c1cnn(-c2nc3ccccc3s2)c1)c1ccccc1O,n,82.3,n,n,78.7,n,n,n,n,n,n
CC(C)=C(NC(=O)c1ccccc1)C(=O)NCCc1nc2ccccc2[nH]1,n,n,n,n,n,n,x,x,x,x,x
Cn1c(/C=C/c2ccccc2[N+](=O)[O-])nc2ccccc2c1=O,n,n,n,n,n,n,x,x,x,x,x
COC(=O)c1ccc(COC(=O)c2cccnc2Cl)cc1,n,n,n,n,51,n,50,n,79,66,56
O=C(CCC1N=C2c3ccccc3N=C(SCc3ccc(F)cc3)N2C1=O)NCc1ccco1 (centres undefined),n,n,n,n,n,n,x,x,x,x,x
Cc1ccc(C(=O)Nc2ccc3ncccc3c2)cc1,n,89.9,n,80.3,82.1,n,83.4,83.6,97.1,87.2,87.7
SMILES,UBC13 inh,SENP7 block,SENP8 block-1,SENP8 block-2,SENP6 block,Apaf-1 inh,SENP8 confirm,SENP6 conf,SENP7 confirm,Casp3 select,Luc interf
CCOc1ccccc1NC(=O)C1CCCN(S(=O)(=O)c2ccc3c(c2)CCCN3C(C)=O)C1 (centres undefined),x,x,n,x,x,x,x,x,x,x,x
O=C(c1ccc(Br)cc1)c1cc2ccc(O)cc2oc1=O,n,51,n,92,90,n,92,95,101,96,95
CCOC1=C2[C@@H](CN(S(=O)(=O)c3ccc(C)cc3)[C@H]2c2ccccc2)[C@H]2C(=O)N(c3ccccc3)C(=O)[C@H]2C1,x,x,n,x,x,x,x,x,x,x,x
COc1ccccc1N1CCN(C(=O)COc2ccc(S(=O)(=O)NC(C)C)cc2)CC1,n,n,n,n,n,n,x,x,x,x,x
CCOc1cccc2sc(N(CCCN(C)C)C(=O)c3ccc(S(=O)(=O)N(C)c4ccccc4)cc3)nc12,n,n,n,n,n,n,x,x,x,x,x
Cc1ccc(/C=N/Nc2ccc(Cl)c(C(=O)O)c2)s1,n,84,n,84,96,n,96,96,101,50,94
Cc1ccc(C(=O)c2cc3ccccc3o2)cc1,n,56,n,n,77,n,n,60,86,52,59
COc1ccc(C(CNS(=O)(=O)c2ccccc2)N2CCN(C)CC2)cc1 (centres undefined),n,n,n,n,n,n,x,x,x,x,x
c1ccc(-c2n[nH]c(-c3ccccn3)n2)nc1,n,59,n,n,66!,n,53,51,78,84,61
CCOC(=O)N1CCN(C(=O)COc2ccc(S(=O)(=O)Nc3ccc(OCC)cc3)cc2)CC1,n,n,n,n,n,n,x,x,x,x,x
Clc1ccc(Sc2cnc3ccccc3n2)cc1,n,n,n,n,n,n,x,x,x,x,x
CCOC(=O)c1sc(NC(=O)c2cccs2)cc1C,n,91,n,66,83,n,n,75,98,81,n
CC(C)C[C@@H]1CC2=C(C(=O)OC(C)(C)O2)[C@H](c2ccc(Cl)cc2)O1,x,x,n,x,x,x,x,x,x,x,x
Cn1nnc(NC(=O)c2cccc(F)c2)n1,n,n,n,n,51,n,n,n,n,n,n
COc1ccc(C(=O)NCC(=O)N/N=C/c2ccco2)cc1OC,n,n,n,n,101.2,n,n,n,n,n,n
CC1=NN(C(N)=S)C(=O)C1N=Nc1ccc(O)cc1 (centres undefined),n,n,n,n,n,n,x,x,x,x,x
